Screens: PubChem, several laboratories
In the library only some 2.3% were active in any assay of this set; here they are far more common.
Candida biofilm = clotrimazole potentiators killing Candida biofilms, primary screen, with clotrimazole, Alamar Blue. C. albicans biofilm + clotrimazole. inhibition, % at 6 µM. 0.14% of 85,000 active. AID 834, 2007;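 active means inhibition above 20%; inactive means inhibition below 20%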;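 further: preformed 24 hr biofilms exposed to compound for 48 hr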
SF-1 act = activators of human SF-1, primary screen, cell-based, CHO-K1, Gal4-SF-1 LBD, luciferase luminescence; Steroidogenic factor 1 (Homo sapiens), Q13285; CHO-K1 Gal4-SF-1 LBD luciferase reporter; % increase over DMSO SF-1-specific signal; activation, % at 10 µM; 1.9% of 65,000 active; AID 522, 2006;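 active means activation above the mean activation of all tested compounds plus 3 SD, cut at about 50% in these data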
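Material: CHO-K1 cells with Gal4–hSF-1 LBD chimera plus Gal4-driven luciferase / Input: 4,000 CHO-K1 cells per well / Incubation: compound exposure 20 h at 37 °C / Signal: luminescence read 15 min after SteadyLite luciferase reagent, after room-temperature equilibration / Read-out: percent activation versus DMSO / Benchmarks: DMSO negative control and −SF1 background wells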
RORa activator = activators of orphan receptor RORA, primary screen, cell-based, luminescence; Nuclear receptor ROR-alpha (Homo sapiens), P35398; CHO-K1 Gal4-RORA LBD luciferase reporter; percent increase over mock-subtracted basal signal; activation, % at 10 µM; 1.5% of 65,000 active; AID 560, 2006;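 active means activation above the mean of all tested compounds plus 3 SD, cut at about 49% in these data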
JNK3 blocker = JNK3 kinase activity inhibitors, primary screen, biochemical, human, purified enzyme; Mitogen-activated protein kinase 10 (Homo sapiens), P53779; HTS; inhibition, % at 8 µM; 0.61% of 60,000 active; AID 746, 2007; in the data active means inhibition above about 17%
Target sequence (P53779 whole entry, looked up): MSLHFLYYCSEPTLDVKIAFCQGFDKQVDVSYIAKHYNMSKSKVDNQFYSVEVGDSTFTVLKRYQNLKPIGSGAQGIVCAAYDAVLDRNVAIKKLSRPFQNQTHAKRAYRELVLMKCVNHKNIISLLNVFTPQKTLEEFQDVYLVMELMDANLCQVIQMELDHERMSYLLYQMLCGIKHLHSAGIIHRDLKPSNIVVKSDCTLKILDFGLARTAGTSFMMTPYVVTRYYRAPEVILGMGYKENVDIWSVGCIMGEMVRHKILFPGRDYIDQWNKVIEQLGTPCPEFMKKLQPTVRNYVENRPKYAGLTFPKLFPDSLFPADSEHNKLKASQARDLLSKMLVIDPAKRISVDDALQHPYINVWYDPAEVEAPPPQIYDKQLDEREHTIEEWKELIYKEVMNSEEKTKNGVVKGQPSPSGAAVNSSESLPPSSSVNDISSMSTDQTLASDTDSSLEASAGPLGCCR
Large screens that a line does not name were inactive.

CCOc1ccc(Nc2ncnc3c2cnn3-c2ccccc2)cc1	none
COc1ccc(NC2=Nc3ccccc3CC2)cc1	SF-1 act 58, RORa activator 63
COc1ccc(-c2nnc(SCc3ccccc3)n2N)cc1	SF-1 act 66
COc1ccc2nc(NC(=O)c3cc(C)oc3C)sc2c1	none (no result: SF-1 act, RORa activator, JNK3 blocker)
O=c1[nH]cnc2cc(-c3ccccc3)sc12	SF-1 act 56 (no result: Candida biofilm)
CCOC(=O)c1c(NC(=O)CSc2nnnn2C)sc(C)c1-c1ccc(C)cc1	none
O=C(CCN1C(=O)c2ccccc2C1=O)Nc1ccc(-c2nc3ccccc3o2)cc1	SF-1 act 53, RORa activator 50
O=C(CC(SCc1ccco1)c1ccc(O)cc1)c1cccs1 (stereo not given)	RORa activator 87
Cc1cccc(OCCCC(=O)N2CCCc3ccccc32)c1C	none (no result: SF-1 act, RORa activator, JNK3 blocker)
COCCNC(=O)c1cc(-c2cccc(OC)c2)on1	none (no result: Candida biofilm)
COc1ccc(-c2coc3cc(OC)cc(O)c3c2=O)cc1	none (no result: SF-1 act, RORa activator, JNK3 blocker)
O=C(CSc1nnc(-c2ccco2)o1)NC1CCCCC1	none (no result: SF-1 act, RORa activator, JNK3 blocker)
NCCCCCc1nnc(SCc2ccc(Cl)c(Cl)c2)o1	none (no result: SF-1 act, RORa activator, JNK3 blocker)
O=C(Nc1cc(C(F)(F)F)ccc1-n1cncn1)c1ccc(-c2ccccc2)cc1	none (no result: SF-1 act, RORa activator, JNK3 blocker)
COc1ccc(S(=O)(=O)N(CCc2ccccc2)CC(=O)O)cc1	none (no result: SF-1 act, RORa activator, JNK3 blocker)
CCc1nnc2c3cnn(-c4ccc(C)c(C)c4)c3ncn12	SF-1 act 58, RORa activator 57 (no result: Candida biofilm, JNK3 blocker)
Nc1ccc(CN2CCN(c3ccc4ccccc4n3)CC2)cc1	none (no result: Candida biofilm)
CCC(C)NC(=O)c1cc(-c2ccc(OC)cc2)on1 (stereo not given)	RORa activator 60 (no result: JNK3 blocker)
CC(C)Oc1ccc2c3c(c(=O)oc2c1)CCC3	none
Cn1nc(-c2ccc(Cl)cc2)c2cc(C(=O)NCCCN3CCCC3)sc21	SF-1 act 56
COc1cc(C(=O)Nc2ccc(S(=O)(=O)NC(C)(C)C)cc2)cc(OC)c1OC	none (no result: SF-1 act, RORa activator, JNK3 blocker)
O=c1sc(N2CCN(c3ccccc3F)CC2)nc2ccsc12	SF-1 act 72, RORa activator 60
Cc1cccc(N2CCN(C(=O)c3cccc(N4C(=O)C5CC=CC(C)C5C4=O)c3)CC2)c1C (stereo not given)	none (no result: SF-1 act, RORa activator, JNK3 blocker)
O=C(c1cc2c(=O)n3ccccc3nc2s1)N1CCOCC1	SF-1 act 60 (no result: Candida biofilm)
O=C1NC(=O)c2c(NC(=O)C3CCCO3)cccc21 (stereo not given)	JNK3 blocker 21
CC(=O)NC(CC(=O)Nc1cccc(S(=O)(=O)N2CCCCC2)c1)c1ccccc1 (stereo not given)	none (no result: SF-1 act, RORa activator, JNK3 blocker)
CCc1c(C)nc2cc(-c3ccc(OC)cc3)[nH]n2c1=O	RORa activator 58
CCOc1ccc(OCC)c(NC(=O)CSc2nc3c(c(=O)n(C)c(=O)n3C)n2C)c1	none
Cc1nn(-c2ccccc2)c2sc(C(=O)OCc3nnc(-c4ccccc4)o3)cc12	none (no result: JNK3 blocker)
COc1cccc(-c2csc(N3CCN(C(=O)NC45CC6CC(CC(C6)C4)C5)CC3)n2)c1	none (no result: SF-1 act, RORa activator, JNK3 blocker)
COCC(C)NC(=O)c1cc(-c2cccc(OC)c2)on1 (stereo not given)	SF-1 act 71
CCn1c(=O)c2c3c(sc2n2c(=S)[nH]nc12)CCC3	none (no result: SF-1 act, RORa activator, JNK3 blocker)
NNc1ncnc2c1cnn2-c1ccccc1	none (no result: SF-1 act, RORa activator, JNK3 blocker)
CC1CCC(NC(=O)Cn2ncc3ccccc32)CC1 (stereo not given)	SF-1 act 52
CCOc1ccc2cc(C#N)c(SCC(=O)N3CCC(C)CC3)nc2c1	none
CCOc1ccc(C2C=C(c3ccccc3)Nc3nnnn32)cc1 (stereo not given)	RORa activator 56
O=C(CCN1C(=O)c2ccccc2C1=O)Nc1ccc(F)cc1	none
O=C(Nc1ccc(-c2cn3ccsc3n2)cc1)C1CC1	SF-1 act 61
CC(=O)Nc1ccc2nc(-c3ccncc3)[nH]c2c1	none (no result: SF-1 act, RORa activator, JNK3 blocker)
CCOC(=O)c1sc2nc3c(cc2c1N)COC(C)(C)C3	SF-1 act 53
COc1cccc2cc(NC(=O)C3CCCCC3)c(=O)oc12	SF-1 act 66, RORa activator 56 (no result: Candida biofilm)
CN(C(=O)c1ccco1)c1nc2c(s1)CCCC2	none (no result: SF-1 act, RORa activator, JNK3 blocker)
COc1ccc(-c2coc3cc(O)cc(O)c3c2=O)cc1	SF-1 act 97
Cc1cc(NCCN2CCOCC2)n2ncc(-c3ccccc3)c2n1	SF-1 act 91, RORa activator 66
CCSC1=NC2(CCCCC2)Nc2sc3c(c21)CCCC3	none (no result: SF-1 act, RORa activator, JNK3 blocker)
Cc1ccc2[nH]c(SCC(=O)N3CCOCC3)nc2c1C	none (no result: SF-1 act, RORa activator, JNK3 blocker)
CCCSc1nnc(-c2c[nH]c3ccccc23)n1C	SF-1 act 52
O=c1sc(N2CCN(c3ccc(F)cc3)CC2)nc2ccsc12	none (no result: SF-1 act, RORa activator, JNK3 blocker)
C#CCn1cnc2c(cnn2-c2ccc(C)c(C)c2)c1=O	SF-1 act 58 (no result: Candida biofilm)
O=S(=O)(Nc1cccc2c1ccc1cccn12)c1cccs1	none (no result: SF-1 act, RORa activator, JNK3 blocker)
CCOC(=O)CSc1nc(-c2ccc3c(c2)OCO3)ccc1C#N	SF-1 act 64
COc1ccccc1NC(=O)COc1ccccc1	none (no result: SF-1 act, RORa activator, JNK3 blocker)
N#Cc1cc2ccccc2nc1SCc1ccccn1	SF-1 act 67, RORa activator 71
COC(=O)c1c(NC(=O)CC2SCC(C(=O)OC)NC2=O)sc2c1CCCC2 (stereo not given)	RORa activator 52
COC(=O)c1c(NC(=O)C2CCCO2)sc2c1CCC2 (stereo not given)	none (no result: SF-1 act, RORa activator, JNK3 blocker)
CC(=O)c1c(C)[nH]c(C(=O)NCCc2cccc(C)c2)c1C	SF-1 act 71
CCOC(=O)c1sc(NC(=O)c2ccc(Br)o2)cc1C	SF-1 act 69, RORa activator 69 (no result: JNK3 blocker)
CCOC(=O)N1CCC(Nc2nc3ccccc3nc2NS(=O)(=O)c2ccc(Cl)cc2)CC1	SF-1 act 54
Cc1ccc(S(=O)(=O)C(C)C(=O)c2ccc3c(c2)OCCO3)cc1 (stereo not given)	none (no result: SF-1 act, RORa activator, JNK3 blocker)
CCCCc1c(CCC)c(=N)c2ccccc2n1C	none (no result: SF-1 act, RORa activator, JNK3 blocker)
CN(C)S(=O)(=O)c1ccc(/C(O)=C2/C(=O)C(=O)N(CCN3CCCCC3)C2c2cccnc2)cc1 (stereo not given)	none
Cn1c(N2C(=O)CC(Cc3ccccc3)C2=O)nc2ccccc21 (stereo not given)	none (no result: SF-1 act, RORa activator, JNK3 blocker)
CCC(=O)Nc1ccc2c(c1)nc(CN1CCN(C(C)=O)CC1)n2C	none (no result: SF-1 act, RORa activator, JNK3 blocker)
Cc1ccc(C2=Nc3ccccc3NC(C)(c3ccc(C)o3)C2)o1 (stereo not given)	SF-1 act 106, RORa activator 53
CCOc1ccc(S(=O)(=O)N2CCN(c3ccccc3F)CC2)c2cccnc12	none (no result: SF-1 act, RORa activator, JNK3 blocker)
Cc1ccc(-n2c(C)cc(/C=c3/sc4nc5ccccc5n4c3=O)c2C)cc1	none (no result: SF-1 act, RORa activator, JNK3 blocker)
CCOC(=O)c1sc(Nc2nc3c(OC)cccc3s2)nc1C	SF-1 act 64 (no result: Candida biofilm)
O=C1Nc2cc(Cl)c(Cl)cc2N(O)N1c1ccc(Cl)c(Cl)c1	none (no result: SF-1 act, RORa activator, JNK3 blocker)
c1ccc(-n2ncc3c(NCc4cccs4)ncnc32)cc1	SF-1 act 51
CCCc1nc(Nc2nc3ccccc3o2)nc(C)c1C(=O)OCC	SF-1 act 81, RORa activator 49
CC(=O)n1c2ccccc2c2c(C#N)c(N3CCCCC3)sc21	SF-1 act 51
c1ccc(-n2ncc3c(NCc4cccnc4)ncnc32)cc1	RORa activator 52
NC(=O)c1c(NC(=O)c2cccs2)sc2c1CCCCCC2	RORa activator 56
NC(=O)C1=NOC(CNc2ncc(C(F)(F)F)cc2Cl)C1 (stereo not given)	none (no result: SF-1 act, RORa activator, JNK3 blocker)
